Source: ChEMBL document CHEMBL3414514, “Synthesis and pharmacological evaluation of novel bisindole derivatives bearing oximes moiety: identification of novel proapoptotic agents” (Eur J Med Chem, 2015)
Active and inactive are the calls of the source. The rule behind the calls is not given here.

Legend:
[1] = Induction of apoptosis in human T24 cells assessed as cytC upregulation after 24 hrs by qRT-PCR analysis; assay type: functional, cell-based; details: T-24
Procedure, shortened: (§1)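 T24 cells treated at […] for 24 h before RNA extraction. SYBR Green qRT-PCR with 500 nM primers: 2 min at 50 C, 10 min at 95 C, then 40 cycles of 15 s at 95 C and 1 min at 60 C. Expression by the ΔCt method against actin, normalized to untreated cells; run in triplicate.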

[2] = test system: HUVEC; assay: Cytotoxicity against human HUVEC cells after 2 days by MTT assay; assay type: cell-based; details: 48 h
Procedure, shortened: (§2)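 Cells grown in medium with 10% heat-inactivated FBS at 37 C under 5% CO2. Compounds dissolved in medium with 1% DMSO; controls received 1% DMSO. After 2 days, MTT (10 mg/mL) added for 4 h, formazan dissolved in DMSO and absorbance read at 570/630 nm. Survival taken relative to negative control; IC50 by Bliss method (n = 5), at least three independent experiments.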

[3] = Induction of apoptosis in human T24 cells assessed as AIF upregulation after 24 hrs by qRT-PCR analysis; assay type: functional, cell-based; details: T-24; procedure, shortened: as §1
[4] = Cell cycle arrest in human T24 cells assessed as reduction in Cyclin D1 level after 24 hrs by Western blotting analysis; assay type: functional, cell-based; details: T-24
Procedure, shortened: (§3)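 T24 cells treated at […] for 24 h and lysed in ice-cold RIPA buffer with protease inhibitors and NaF. Protein measured by Bradford; 30 micrograms per lane run on 12% SDS-PAGE and transferred to PVDF. Blocked 2 h at room temperature, primary antibody overnight at 4 C, HRP secondary (1:2000) 1 h, chemiluminescence detection.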

[5] = test system: T-24; assay: Induction of apoptosis in human T24 cells assessed as early apoptotic cells at 10 uM after 24 hrs by annexin-V-FITC/propidium iodide staining-based flow cytometry (reference value: 2.74%); assay type: functional
[6] = test system: T-24; assay: Induction of apoptosis in human T24 cells assessed as loss of mitochondrial membrane potential at 5 to 20 uM after 24 hrs by JC-1 staining-based fluorescence microscopic analysis relative to control; assay type: functional, cell-based
Procedure, shortened: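 T24 cells exposed 24 h at 5, 10 and 20 µM, then given an equal volume of JC-1 staining solution at 37 °C for 20 min and rinsed twice with PBS. Monomer (green, 515–545 nm) and aggregate (red, 570–600 nm) emissions were viewed by fluorescence microscopy. Depolarization was read as a rise in the green/red ratio against untreated control.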

[7] = Induction of apoptosis in human T24 cells assessed as caspase-9 upregulation at IC50 after 24 hrs by qRT-PCR analysis relative to control; assay type: functional, cell-based; details: T-24
[8] = test system: T-24; assay: Induction of apoptosis in human T24 cells assessed as viable cells at 10 uM after 24 hrs by annexin-V-FITC/propidium iodide staining-based flow cytometry (reference value: 93.5%); assay type: functional; details: T-24, 24 h, read-out: Activity
[9] = Cell cycle arrest in human T24 cells assessed as increase in p27 level after 24 hrs by Western blotting analysis; assay type: functional, cell-based; details: T-24; procedure, shortened: as §3
[10] = Cell cycle arrest in human T24 cells assessed as increase in p21 level after 24 hrs by Western blotting analysis; assay type: functional, cell-based; details: T-24; procedure, shortened: as §3
[11] = Induction of apoptosis in human T24 cells assessed as tp53 upregulation after 24 hrs by qRT-PCR analysis; assay type: functional, cell-based; details: T-24
[12] = Cell cycle arrest in human T24 cells assessed as accumulation at G2 phase at 5 uM after 48 hrs by Rnase A/propidium iodide staining-based flow cytometry (reference value: 3.58%); assay type: functional; details: T-24
Procedure, shortened: (§4)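 T24 cells exposed to […] for 48 h, washed with ice-cold PBS, then fixed and permeabilized overnight in ice-cold 70% ethanol. RNase A (100 mg/mL) treatment at 37 C for 30 min, then PI staining (1 mg/mL) in the dark at 4 C for 30 min. Flow cytometry gave the percentage of cells in G1, S and G2 phase.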

[13] = Cytotoxicity against human SPCA2 cells after 2 days by MTT assay; assay type: functional, cell-based; details: SPCA2, 48 h; procedure, shortened: as §2
[14] = test system: T-24; assay: Induction of apoptosis in human T24 cells assessed as late apoptotic cells at 20 uM after 24 hrs by annexin-V-FITC/propidium iodide staining-based flow cytometry (reference value: 2.08%); assay type: functional
[15] = Induction of apoptosis in human T24 cells assessed as Bax upregulation after 24 hrs by qRT-PCR analysis; assay type: functional, cell-based; details: T-24; procedure, shortened: as §1
[16] = test system: T-24; assay: Induction of apoptosis in human T24 cells assessed as viable cells at 5 uM after 24 hrs by annexin-V-FITC/propidium iodide staining-based flow cytometry (reference value: 93.5%); assay type: functional; details: T-24, 24 h, read-out: Activity
[17] = test system: T-24; assay: Induction of apoptosis in human T24 cells assessed as viable cells at 20 uM after 24 hrs by annexin-V-FITC/propidium iodide staining-based flow cytometry (reference value: 93.5%); assay type: functional; details: T-24, 24 h, read-out: Activity
[18] = test system: T-24; assay: Induction of apoptosis in human T24 cells assessed as cytochrome C accumulation in cytosol at 20 uM after 6 to 24 hrs by Western blotting analysis; assay type: functional, cell-based
[19] = Cell cycle arrest in human T24 cells assessed as accumulation at G1 phase at 5 uM after 48 hrs by Rnase A/propidium iodide staining-based flow cytometry (reference value: 34.43%); assay type: functional; details: T-24; procedure, shortened: as §4
[20] = test system: T-24; assay: Induction of apoptosis in human T24 cells assessed as early apoptotic cells at 20 uM after 24 hrs by annexin-V-FITC/propidium iodide staining-based flow cytometry (reference value: 2.74%); assay type: functional
[21] = test system: T-24; assay: Induction of apoptosis in human T24 cells assessed as increase in Bax protein expression after 6 to 24 hrs by Western blotting analysis; assay type: functional, cell-based
[22] = test system: T-24; assay: Induction of apoptosis in human T24 cells assessed as late apoptotic cells at 10 uM after 24 hrs by annexin-V-FITC/propidium iodide staining-based flow cytometry (reference value: 2.08%); assay type: functional
[23] = test system: T-24; assay: Induction of apoptosis in human T24 cells assessed as necrotic cells at 10 uM after 24 hrs by annexin-V-FITC/propidium iodide staining-based flow cytometry (reference value: 1.66%); assay type: functional
[24] = test system: T-24; assay: Induction of apoptosis in human T24 cells assessed as reduction in cellular volume after 24 hrs by Hoechst 33258 staining-based fluorescence microscopic analysis relative to control; assay type: functional, cell-based
Procedure, shortened: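 T24 cells on cover slips exposed 24 h at 5, 10 and 20 µM, with untreated cells as control. Fixed in 4% paraformaldehyde for 10 min, washed with PBS and stained with Hoechst 33258 for 5 min. Nuclei were viewed by fluorescence microscopy at 350 nm excitation and 460 nm emission.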

[25] = Cell cycle arrest in human T24 cells assessed as accumulation at S phase at 5 uM after 48 hrs by Rnase A/propidium iodide staining-based flow cytometry (reference value: 62%); assay type: functional; details: T-24; procedure, shortened: as §4
[26] = Induction of apoptosis in human T24 cells assessed as caspase-8 upregulation after 24 hrs by qRT-PCR analysis; assay type: functional, cell-based; details: T-24; procedure, shortened: as §1
[27] = test system: T-24; assay: Induction of apoptosis in human T24 cells assessed as membrane blebbing at 5 to 20 uM after 24 hrs by AO/EB staining-based fluorescence microscopic analysis relative to control; assay type: functional, cell-based
Procedure, shortened: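 T24 cells seeded at 5 × 10^4 cells/mL on cover slips. Medium was replaced with fresh medium containing 10% FBS and compound at 5, 10 or 20 µM for 24 h. Cover slips were inverted onto AO/EB stain and viewed by fluorescence microscopy. Live cells score uniform green, early apoptotic green-yellow, late apoptotic orange, and necrotic orange without condensed chromatin. Untreated cells served as control.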

Q: What does the source list for `COc1ccc2c(c1)/C(=N\O)C(c1c[nH]c3ccc(OC)cc13)=N2`?
A: Activity [1]: Dose-dependent effect; IC50 [2]: > 100 µM; Activity [3]: Dose-dependent effect; Activity [4]: Dose-dependent effect; Activity [5]: 11.9%; Activity [6]: Active; fold change (FC) [7]: 27.1; viability at 10 µM [8]: 79.9%; Activity [9]: Dose-dependent effect; Activity [10]: Dose-dependent effect; Activity [11]: Dose-dependent effect; Activity [12]: 3.11%; IC50 [13]: 7.73 µM; Activity [14]: 7.13%; Activity [15]: Dose-dependent effect; viability at 5 µM [16]: 85.9%; viability at 20 µM [17]: 58.1%; Activity [18]: Active; Activity [19]: 45%; Activity [20]: 32.7%; Activity [21]: Dose-dependent effect; Activity [22]: 7.06%; Activity [23]: 1.22%; Activity [24]: Dose-dependent effect; Activity [25]: 51.9%; Activity [26]: Dose-dependent effect; Activity [27]: Active
